Test results published in PMC12578630 (Nature Microbiology, 2025).
Values after ≈ are worked out from the molar mass of the structure shown. Where two headings read alike, the source gives them in different places.

Tests used:
MRSA QLH-2022-718 = assay: Bacterial resistance development, serial passage; type: cell-based, Staphylococcus aureus; settings: for MIC: Staphylococcus aureus, MRSA
[1] = Histologic changes in the kidney and colon; type: in vivo, mouse; settings: H&E, infected and treated mice
In short: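 Tissue fixed in 4% paraformaldehyde for at least 24 h, dehydrated through graded ethanol, cleared in xylene, paraffin-embedded. Sections cut at 4 μm, dried at 60 °C, dewaxed and rehydrated. Stained with haematoxylin (3–5 min), differentiated and blued, counterstained with eosin (15 s), then dehydrated, cleared and mounted in neutral balsam. Imaged by light microscopy.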

CRAB QLH-2022-637 = assay: Bacterial resistance development, serial passage; type: cell-based, Acinetobacter baumannii; settings: serial passage at 0.5-fold MIC

Molecule	MIC (MRSA QLH-2022-718; read-out: MIC after 18 passages) [µg/mL]	MIC (MRSA QLH-2022-718; read-out: MIC at the first passage) [µg/mL]	fold increase in MIC after 18 passages (MRSA QLH-2022-718; serial passage at 0.5-fold MIC) [fold]	kidney tissue histology, in words [1]	fold increase in MIC after 20 passages (CRAB QLH-2022-637) [fold]
CN[C@H](CC(C)C)C(=O)N[C@H]1C(=O)N[C@@H](CC(N)=O)C(=O)N[C@H]2C(=O)N[C@H]3C(=O)N[C@H](C(=O)N[C@H](C(=O)O)c4cc(O)cc(O)c4-c4cc3ccc4O)[C@H](O)c3ccc(c(Cl)c3)Oc3cc2cc(c3O[C@@H]2O[C@H](CO)[C@@H](O)[C@H](O)[C@H]2O[C@H]2C[C@](C)(N)[C@H](O)[C@H](C)O2)Oc2ccc(cc2Cl)[C@H]1O [vancomycin]	≥ 64	0.5 (≈ 0.345 µM)	≥ 128	histopathological changes: cytoplasmic rarefaction and pale staining	–
polymyxin B	–	–	–	A small amount of venous stasis	32
